Consider 13 molecules from ChEMBL document CHEMBL1782047, “Retinoid receptor subtype-selective modulators through synthetic modifications of RARgamma agonists” (Bioorg Med Chem, 2009).

Holding throughout (assay type): cell-based
Experiment [1] deals with T1, Retinoic acid receptor gamma (Mus musculus) (UniProt P18911).
T1 sequence (whole entry): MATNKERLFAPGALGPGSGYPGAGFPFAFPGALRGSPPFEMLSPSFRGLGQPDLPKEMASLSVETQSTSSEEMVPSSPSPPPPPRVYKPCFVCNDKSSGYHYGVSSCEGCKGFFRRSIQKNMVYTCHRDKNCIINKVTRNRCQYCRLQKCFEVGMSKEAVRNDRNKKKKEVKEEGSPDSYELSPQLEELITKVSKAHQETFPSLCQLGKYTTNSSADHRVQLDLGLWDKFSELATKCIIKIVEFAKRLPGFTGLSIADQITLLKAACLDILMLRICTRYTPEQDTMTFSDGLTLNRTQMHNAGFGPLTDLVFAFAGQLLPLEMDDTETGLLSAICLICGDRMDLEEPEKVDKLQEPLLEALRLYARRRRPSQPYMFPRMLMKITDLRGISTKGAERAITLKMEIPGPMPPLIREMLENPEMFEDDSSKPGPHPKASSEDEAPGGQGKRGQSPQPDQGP
Put plainly: Agonist activity at yeast GAL4 fused mouse RARgamma ligand binding domain expressed in HeLa cells assessed as receptor transactivation by luciferase reporter gene assay. The essentials: (§1)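 Stably transfected HeLa lines carrying a (17m)5-βG-Luc-Neo reporter and the matching Gal4-mRAR fusion were seeded at 160,000 cells/well. After 12 h, cells were given ligand across a dose range in phenol-red-free DMEM with 5% charcoal-treated FCS and held 12 h at 37 °C, 5% CO2. Lysates were read for luciferase with luciferin, ATP and coenzyme A. Fold induction is compound RLU over vehicle-control RLU.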
(In general: In a reporter assay the amount or activity of a reporter protein is the signal.)

For experiment [2], the target named is T2, Retinoic acid receptor alpha (Mus musculus) (UniProt P11416).
T2 sequence (whole entry): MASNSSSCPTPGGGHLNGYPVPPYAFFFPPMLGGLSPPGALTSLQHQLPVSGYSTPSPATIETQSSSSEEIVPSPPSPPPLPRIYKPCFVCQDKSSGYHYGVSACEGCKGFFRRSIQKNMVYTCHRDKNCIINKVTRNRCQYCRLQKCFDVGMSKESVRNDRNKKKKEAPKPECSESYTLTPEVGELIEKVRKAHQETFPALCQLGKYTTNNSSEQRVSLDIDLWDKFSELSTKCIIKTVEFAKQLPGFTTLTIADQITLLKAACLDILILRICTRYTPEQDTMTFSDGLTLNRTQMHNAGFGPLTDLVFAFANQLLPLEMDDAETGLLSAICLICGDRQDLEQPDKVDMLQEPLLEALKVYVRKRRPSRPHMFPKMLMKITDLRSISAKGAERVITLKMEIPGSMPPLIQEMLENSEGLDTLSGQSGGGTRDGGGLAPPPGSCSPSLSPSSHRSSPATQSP
Put plainly: Agonist activity at yeast GAL4 fused mouse RARalpha ligand binding domain expressed in HeLa cells assessed as receptor transactivation by luciferase reporter gene assay. In a few lines: as §1

Experiment [3] deals with T3, Retinoic acid receptor RXR-beta (Homo sapiens) (UniProt P28702).
T3 sequence (whole entry): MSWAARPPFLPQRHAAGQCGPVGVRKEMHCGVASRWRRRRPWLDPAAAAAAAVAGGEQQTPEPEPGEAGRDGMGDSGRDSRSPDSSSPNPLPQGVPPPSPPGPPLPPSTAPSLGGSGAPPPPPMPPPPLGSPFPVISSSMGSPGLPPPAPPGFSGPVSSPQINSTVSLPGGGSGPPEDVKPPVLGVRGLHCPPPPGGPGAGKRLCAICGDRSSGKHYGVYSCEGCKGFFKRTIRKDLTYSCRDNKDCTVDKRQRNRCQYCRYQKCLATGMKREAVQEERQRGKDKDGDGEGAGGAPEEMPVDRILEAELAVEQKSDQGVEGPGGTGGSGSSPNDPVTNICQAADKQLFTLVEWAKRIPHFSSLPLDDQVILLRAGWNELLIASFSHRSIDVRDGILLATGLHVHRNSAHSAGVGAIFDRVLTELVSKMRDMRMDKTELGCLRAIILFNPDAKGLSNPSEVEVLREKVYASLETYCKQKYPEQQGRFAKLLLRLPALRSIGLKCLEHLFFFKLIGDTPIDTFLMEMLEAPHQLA
Kind of experiment: Agonist activity at yeast GAL4 fused human RXRbeta ligand binding domain expressed in HeLa cells assessed as receptor transactivation by luciferase reporter gene assay.

The target of experiment [4] is T4, Retinoic acid receptor beta (Mus musculus) (UniProt P22605).
T4 sequence (whole entry): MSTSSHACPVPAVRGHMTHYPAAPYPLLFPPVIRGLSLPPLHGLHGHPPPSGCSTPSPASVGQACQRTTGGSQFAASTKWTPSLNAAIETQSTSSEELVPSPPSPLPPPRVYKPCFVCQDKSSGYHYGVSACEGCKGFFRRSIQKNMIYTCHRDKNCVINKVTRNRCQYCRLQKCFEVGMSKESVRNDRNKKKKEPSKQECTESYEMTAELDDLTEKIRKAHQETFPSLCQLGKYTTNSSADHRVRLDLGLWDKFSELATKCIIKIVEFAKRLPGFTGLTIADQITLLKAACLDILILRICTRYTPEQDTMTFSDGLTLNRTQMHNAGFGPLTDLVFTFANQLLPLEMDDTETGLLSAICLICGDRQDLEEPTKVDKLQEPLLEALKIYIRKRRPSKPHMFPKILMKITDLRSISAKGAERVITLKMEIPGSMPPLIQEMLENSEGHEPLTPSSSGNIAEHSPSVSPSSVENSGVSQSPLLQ
Kind of experiment: (§2) Antagonist activity at yeast GAL4 fused mouse RARbeta ligand binding domain expressed in HeLa cells assessed as inhibition of TTNPB-induced receptor transactivation by luciferase reporter gene assay. The essentials:
(§3)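 The Gal4-mRAR fusion HeLa reporter lines [(17m)5-βG-Luc-Neo] were seeded at 160,000 cells/well. After 12 h, cells got 10 nM TTNPB plus rising test-compound concentrations in phenol-red-free DMEM with 5% charcoal-treated FCS for 12 h at 37 °C, 5% CO2. Luciferase in lysates was read luminometrically. Antagonism is the loss of activity relative to TTNPB alone.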

Experiment [5] concerns the target T2, Retinoic acid receptor alpha (Mus musculus). Put plainly: (§4) Antagonist activity at yeast GAL4 fused mouse RARalpha ligand binding domain expressed in HeLa cells assessed as inhibition of TTNPB-induced receptor transactivation by luciferase reporter gene assay. The essentials: as §3
Experiment [6] concerns the target T1, Retinoic acid receptor gamma (Mus musculus). Kind of experiment: (§5) Antagonist activity at yeast GAL4 fused mouse RARgamma ligand binding domain expressed in HeLa cells assessed as inhibition of TTNPB-induced receptor transactivation by luciferase reporter gene assay. The essentials:
as §3

Experiment [7] concerns the target T3, Retinoic acid receptor RXR-beta (Homo sapiens). Kind of experiment: Antagonist activity at yeast GAL4 fused human RXRbeta ligand binding domain expressed in HeLa cells assessed as inhibition of receptor transactivation by luciferase reporter gene assay.
The target of experiment [8] is T5, Retinoic acid receptor beta (Mus musculus, UniProt P22605).
T5 sequence (P22605 whole entry): T4 sequence (whole entry)
The description is as §2. In a few lines: as §3

The target of experiment [9] is T6, Retinoic acid receptor alpha (Mus musculus, UniProt P11416).
T6 sequence (P11416 whole entry): T2 sequence (whole entry)
Described as §4. In a few lines: as §3

For experiment [10], the target named is T7, Retinoic acid receptor gamma (Mus musculus, UniProt P18911).
T7 sequence (P18911 whole entry): T1 sequence (whole entry)
Described as §5. The essentials: as §3

Activity calls are given as the source filed them. The calls are words filed in the database; no cut-off is given here.

In the case of `CC1(C)CC=C(C#Cc2ccccc2)c2ccc(C(O)C(=O)Nc3ccc(C(=O)O)cc3F)cc21` (racemic), the outcome in experiment [1] and in experiment [2] was inactive.

Turning to `Cc1ccc(C2=CCC(C)(C)c3cc(C(O)C(=O)Nc4ccc(C(=O)O)cc4F)ccc32)cc1` (racemic), the outcome in [1], in [3] and in experiment [2] was inactive. For the same molecule, the inhibition result in experiment [4], in experiment [5] and in experiment [6] was “inactive” each time.

`CC1(C)CC=C(C#Cc2ccccc2)c2ccc(C(=O)/C=C/c3ccc(C(=O)O)cc3)cc21`: the outcome in experiment [1] and in experiment [2] was Active. The outcome in experiment [3] was inactive. Moreover, the inhibition result in [7] is “Active”.

For `Cc1ccc(C2=CCC(C)(C)c3cc(C(=O)/C=C/c4ccc(C(=O)O)cc4)ccc32)cc1`, the IC50 is 400 nM in experiment [8] and below 300 nM in [9].

Regarding `Cc1ccc(C2=CCC(C)(C)c3cc(C4=NOC(c5ccc(C(=O)O)cc5)C4)ccc32)cc1` (racemic), the inhibition entry in experiment [6] is “inactive”.

With `CC1(C)CC=C(c2ccccc2)c2ccc(C(=O)/C=C/c3ccc(C(=O)O)cc3)cc21`, the outcome in experiment [1] and in [2] was Active. Moreover, the inhibition result in experiment [7] was “Active”.

Regarding `CC1(C)CC=C(c2ccccc2)c2ccc(C3=NOC(c4ccc(C(=O)O)cc4)C3)cc21` (racemic), the 50% inhibitory concentration (IC50) in experiment [10] was above 10000 nM.

For `CC1(C)CC=C(C#Cc2ccccc2)c2ccc(C(=O)C(=O)Nc3ccc(C(=O)O)cc3F)cc21`, the outcome in experiment [3] was Active. For the same molecule, the inhibition result in experiment [4], in [5] and in [6] was “Active” in each case.

Consider `Cc1ccc(C2=CCC(C)(C)c3cc(C(O)/C=C/c4ccc(C(=O)O)cc4)ccc32)cc1` (racemic), for which the outcome in [1] was inactive. The IC50 in experiment [8] was 2000 nM; in experiment [9] it was 400 nM.

With `Cc1ccc(C2=CCC(C)(C)c3cc(C(=O)C(=O)Nc4ccc(C(=O)O)cc4F)ccc32)cc1`, the result in experiment [3] was Active. In addition, the inhibition entry in experiment [4], in experiment [5] and in [6] was “Active” each time.

For the molecule `CC1(C)CC=C(c2ccccc2)c2ccc(C(=O)C(=O)Nc3ccc(C(=O)O)cc3F)cc21`, the outcome in experiment [3] was Active. Besides, the inhibition entry in experiment [4], in [5] and in experiment [6] was “Active” each time.

As to `CC1(C)CC=C(c2ccccc2)c2ccc(C(O)C(=O)Nc3ccc(C(=O)O)cc3F)cc21` (racemic), the result in [1] and in experiment [2] was Active. Also, in [3], the outcome was inactive. In addition, the inhibition result in experiment [4], in experiment [5] and in [6] was “Active” throughout.

For `CC1(C)CC=C(C#Cc2ccccc2)c2ccc(C3=NOC(c4ccc(C(=O)O)cc4)C3)cc21` (racemic), the IC50 in [10] turned out to be 3000 nM.

As a reminder, the IC50 is the point on the concentration scale where inhibition reaches its midpoint.
